Results as given in ChEMBL document CHEMBL1129958, “Synthesis and antiviral activity of certain 5'-modified analogs of 2,5,6-trichloro-1-(beta-D-ribofuranosyl)benzimidazole” (J Med Chem, 1997).

Legend:
[1] = tested on: Human alphaherpesvirus 1; assay: In vitro antiviral activity against HSV-1 virus in BSC-1 (monkey kidney) cells.; type: functional, organism-based; settings: Human alphaherpesvirus 1, BSC-1
Summary of the method: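 BSC-1 cells, 10 000/well in MEM(E) with 10% calf serum, incubated overnight at 37 °C. Drug added in quadruplicate together with HSV-1 KOS at 100 PFU/well and incubated 3 days. Read-out by ELISA with HRP-conjugated rabbit anti-HSV-1 and TMB substrate, absorbance at 450 and 570 nm. Percent absorbance reduction against virus-only wells regressed on log concentration for IC50.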

[2] = tested on: L1210; assay: concentration required to decrease the cell density in the treated cultures to one-half of the control was measured on L1210 murine Leukemia cells (in vitro); type: functional, cell-based; settings: Mus musculus
Summary of the method: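 L1210 cells, 2000/well, given compound the day after plating and incubated 3 days; cell density read by MTS reduction. Concentration–response in two independent experiments. IC50 is the concentration that halves cell density relative to control, averaged over the two experiments.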

[3] = tested on: Human betaherpesvirus 5; assay: Antiviral activity was determined against Towne strain of HCMV by Plaque and yield reduction test; type: functional
[4] = tested on: HFF; assay: Visual cytotoxicity was scored on Human foreskin fibroblasts (HFF cells) at the time of plaque enumeration.; type: functional, cell-based
Summary of the method: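 Stationary HFF cells from the plaque assays, not affected by virus, inspected microscopically for cytotoxicity at the time of plaque counting.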

[5] = tested on: Human betaherpesvirus 5; assay: In vitro antiviral activity against HCMV (Towne strain) in HFF (human fibroblast) cells.; type: functional, organism-based; settings: Human betaherpesvirus 5, HFF
Summary of the method: (§1)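 HFF monolayers in 24-well dishes infected with about 100 PFU HCMV/cm2 of cell sheet. After adsorption, compound in growth medium added to duplicate wells at four to eight concentrations. Incubated 7 days at 37 °C, fixed and stained with crystal violet, microscopic plaques counted. Percent plaque reduction against no-drug wells regressed on log concentration to give IC50.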

[6] = tested on: L1210; assay: Effect of initial screen concentration of 100 uM on the growth of L1210 Murine Leukemia cells; type: functional, Mus musculus
Summary of the method: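 L1210 mouse leukemia cells in RPMI 1640 with 10% heat-inactivated horse serum, 2000 cells/well. Compound added the next day and incubated 3 days. Growth read by MTS tetrazolium reduction optical density as percent of control. Screen at 100 µM, or the solubility limit; value is the mean of two or three experiments.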

[7] = tested on: KB; assay: In vitro inhibition of KB (human carcinoma) cell growth.; type: functional, cell-based
Summary of the method: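 KB cells, 3000–5000/well, incubated overnight at 37 °C. Compound added in quadruplicate at six to eight concentrations for 48 h (about two population doublings). Cells fixed in 95% ethanol, stained with 0.1% crystal violet, dye eluted with acidified ethanol and read at 570 nm. IC50 from regression against log concentration.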

[8] = tested on: L1210; assay: concentration required to decrease the cell density in the treated cultures to one-half of the control was measured on L1210 murine Leukemia cells (in vitro); c=No significant growth inhibition observed atthe initial screen concentration; type: functional, cell-based, Mus musculus
[9] = tested on: L1210; assay: Effect of initial screen concentration of 10 uM on the growth of L1210 Murine Leukemia cells
[10] = tested on: Human betaherpesvirus 5; assay: Antiviral activity was determined against AD169 strain of HCMV by Plaque and yield reduction test; type: functional, organism-based; summary of the method: as §1
[11] = tested on: Human betaherpesvirus 5; assay: In vitro reduction in yield of Towne strain of HCMV in HFF (human fibroblast) cells.; type: functional; settings: Human betaherpesvirus 5, HFF
Summary of the method: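 HFF in 96-well plates infected with HCMV Towne at MOI 0.5-1 PFU/cell. After adsorption, compound given in duplicate, serially diluted 1:3 from 100 to 0.14 µM. After 7 days at 37 °C, one freeze-thaw cycle, then progeny titred by 1:3 serial dilution on fresh HFF monolayers with plaque counts. IC90 taken from regression of percent inhibition against log concentration.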

Row | SMILES | IC50 [1] [µM] | IC50 [2] [µM] | IC90 [3] [µM] | IC50 [4] [µM] | IC50 [5] [µM] | Control [6] [%] | IC50 [7] [µM] | IC50 [8] | Control [9] [%] | IC50 [10] [µM] | IC90 [11] [µM]
1 | [N-]=[N+]=NC[C@H]1OC(n2c(Cl)nc3cc(Cl)c(Cl)cc32)[C@H](O)[C@@H]1O (stereo partly drawn) | > 100 | 80 | 0.6 | 32 | 1.5 | 29 | 70 | – | – | – | –
2 | CC(=O)OC1C(CI)OC(n2c(Cl)nc3cc(Cl)c(Cl)cc32)C1OC(C)=O (stereo not drawn) | > 100 | – | – | 32 | 2.7 | – | 60 | – | – | – | –
3 | CC1(C)OC2C(CN=[N+]=[N-])OC(n3c(Cl)nc4cc(Cl)c(Cl)cc43)C2O1 (stereo not drawn) | – | – | – | 32 | 11 | – | – | – | – | – | –
4 | CC(=O)OC1C(CBr)OC(n2c(Cl)nc3cc(Cl)c(Cl)cc32)C1OC(C)=O (stereo not drawn) | > 100 | – | – | 32 | 2.7 | 94 | 60 | No significant growth | – | – | –
5 | CCCCOC[C@H]1O[C@@H](n2c(Cl)nc3cc(Cl)c(Cl)cc32)[C@H](OC(C)=O)[C@@H]1OC(C)=O | > 100 | – | – | 66 | 21 | – | > 100 | No significant growth | 92 | – | –
6 | CC1(C)OC2C(CCl)OC(n3c(Cl)nc4cc(Cl)c(Cl)cc43)C2O1 (stereo not drawn) | > 100 | – | – | 32 | 14 | – | 100 | – | – | – | –
7 | O[C@@H]1[C@@H](CI)OC(n2c(Cl)nc3cc(Cl)c(Cl)cc32)[C@@H]1O (stereo partly drawn) | > 100 | – | – | 32 | 3.2 | – | – | – | – | 2.9 | –
8 | CC(=O)OC1C(CN=[N+]=[N-])OC(n2c(Cl)nc3cc(Cl)c(Cl)cc32)C1OC(C)=O (stereo not drawn) | > 100 | – | – | 32 | 1.5 | – | 70 | No significant growth | 110 | – | –
9 | O[C@@H]1[C@@H](CBr)OC(n2c(Cl)nc3cc(Cl)c(Cl)cc32)[C@@H]1O (stereo partly drawn) | > 100 | 100 | – | 32 | 1.5 | 54 | 90 | – | – | – | 0.5
10 | COC[C@H]1OC(n2c(Cl)nc3cc(Cl)c(Cl)cc32)[C@H](O)[C@@H]1O (stereo partly drawn) | > 100 | 60 | – | 32 | 3 | 4 | 90 | – | – | – | 2
11 | OC[C@H]1O[C@@H](n2c(Cl)nc3cc(Cl)c(Cl)cc32)[C@H](O)[C@@H]1O | 102 | > 100 | – | – | 2.8 | 76 | – | – | – | – | 1.3
